In ChEMBL document CHEMBL1629603, “Voriconazole increases while itraconazole decreases plasma meloxicam concentrations” (Antimicrob Agents Chemother, 2009):
Values belong to the molecule of their own block, whether it stands above or below them. Calls of active or inactive are those of the source. The calls are words filed in the database; no cut-off is given here.

Key:
Plasma [1] = experiment: Fraction unbound in human at 15 mg, po pretreated with itraconazole at 200 mg, po qd for 4 days; type: ADME, organism-based; conditions: in vivo, 96 h
Outline: (§1)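 Plasma drawn 5 h after the single oral dose in each crossover phase (control, voriconazole 400 mg q12h day 1 then 200 mg q12h day 2, or itraconazole 200 mg daily for 4 days, last azole dose 1 h before). Ultrafiltered through a YM30 membrane at 1,200 x g, 25°C, 30 min. Free drug by LC-MS/MS; bound fraction derived from free versus total.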

Homo sapiens [2] = experiment: Inhibition of TxB2 production in human blood at 15 mg, po after 48 hrs by enzyme immunoassay pretreated with itraconazole at 200 mg, po qd for 4 days; type: functional
Outline: (§2)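 Ex vivo COX-1 index in healthy volunteers. Blood drawn without anticoagulant before and 5, 8, 12, 24, 48 h after the single oral dose, then clotted 1 h at 37°C. Serum TxB2 measured by enzyme immunoassay. Percent decrease calculated against each subject's own predose baseline, within a crossover with control or azole-pretreated phases.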

Plasma [3] = experiment: Fraction unbound in human plasma at 15 mg, po; type: ADME, organism-based; conditions: in vivo; outline: as §1
Homo sapiens [4] = experiment: Inhibition of TxB2 production in human blood at 15 mg, po measured up to 48 hrs by enzyme immunoassay pretreated with itraconazole at 200 mg, po qd for 4 days; type: functional, organism-based; outline: as §2
[5] = AUC (0 to 72 hrs) in human at 15 mg, po; type: ADME, organism-based; set-up: dose 15 mg, time < 72 hr, route oral; conditions: plasma
Outline: (§3)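 Healthy male volunteers (n=12), randomized three-phase Latin-square crossover with 4-week washout; single oral dose after overnight fast, lunch at 4 h. Venous plasma sampled predose and 1–72 h, stored –70°C; total drug by LC-MS/MS (piroxicam internal standard). Cmax and Tmax read directly from concentration data; AUC0-72 by linear (rising) / log (descending) trapezoidal rule.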

[6] = Cmax in human at 15 mg, po; type: ADME, organism-based; set-up: dose 15 mg, route oral; conditions: in vivo; outline: as §3
[7] = Tmax in human at 15 mg, po; type: ADME, organism-based; conditions: in vivo; outline: as §3
[8] = Protein binding in human plasma at 15 mg, po after 5 hrs; type: ADME, organism-based; conditions: read-out: PPB (converted); outline: as §1
[9] = Protein binding in human at 15 mg, po pretreated with voriconazole at 400 mg, po every 12 hrs for 1 day and 200, po mg every 12 hrs for one additional day measured after 5 hrs last post dose; type: ADME, organism-based; conditions: plasma, read-out: PPB (converted); outline: as §1
[10] = Protein binding in human at 15 mg, po pretreated with itraconazole at 200 mg, po qd for 4 days measured after 5 hrs last post dose; type: ADME, organism-based; conditions: plasma, read-out: PPB (converted); outline: as §1
Homo sapiens [11] = experiment: Inhibition of TxB2 production in human blood at 15 mg, po after 5 hrs by enzyme immunoassay; type: functional; outline: as §2
Homo sapiens [12] = experiment: Inhibition of TxB2 production in human blood at 15 mg, po after 8 hrs by enzyme immunoassay; type: functional; outline: as §2
Homo sapiens [13] = experiment: Inhibition of TxB2 production in human blood at 15 mg, po after 12 hrs by enzyme immunoassay; type: functional; outline: as §2
Homo sapiens [14] = experiment: Inhibition of TxB2 production in human blood at 15 mg, po after 24 hrs by enzyme immunoassay; type: functional; outline: as §2
Homo sapiens [15] = experiment: Inhibition of TxB2 production in human blood at 15 mg, po after 48 hrs by enzyme immunoassay; type: functional; outline: as §2
Homo sapiens [16] = experiment: Toxicity in human assessed as altered color vision changes at 400 mg, po every 12 hrs for 1 day and 200, po mg every 12 hrs for one additional day; type: organism-based; conditions: in vivo
Homo sapiens [17] = experiment: Toxicity in human assessed as photophobia at 400 mg, po every 12 hrs for 1 day and 200, po mg every 12 hrs for one additional day; type: organism-based; conditions: in vivo
Plasma [18] = experiment: Fraction unbound in human at 15 mg, po pretreated with voriconazole at 400 mg, po every 12 hrs for 1 day and 200, po mg every 12 hrs for one additional day; type: ADME, organism-based; conditions: in vivo
Outline: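 Healthy volunteers, open-label randomized crossover; 15 mg oral meloxicam given fasted 1 h after the last voriconazole dose. Plasma drawn 5 h post-dose; 1 ml ultrafiltered (YM30 filter, 1,200 x g, 25°C, 30 min). Unbound meloxicam measured by LC-MS/MS (positive ion, piroxicam internal standard; standards 0.5–50 ng/ml), all samples in one run.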

Homo sapiens [19] = experiment: Inhibition of TxB2 production in human blood at 15 mg, po after 5 hrs by enzyme immunoassay pretreated with voriconazole at 400 mg, po every 12 hrs for 1 day and 200, po mg every 12 hrs for one additional day; type: functional
Outline: (§4)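 Design: 12 healthy males, Latin-square three-phase crossover, 4-week washout; 15 mg oral meloxicam given fasted 1 h after the last voriconazole dose. Blood taken before and at 5, 8, 12, 24, 48 h into glass tubes without anticoagulant, clotted 1 h at 37°C. Serum TxB2 measured by enzyme immunoassay. Reported as percent decrease versus each subject's own baseline.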

Homo sapiens [20] = experiment: Inhibition of TxB2 production in human blood at 15 mg, po after 8 hrs by enzyme immunoassay pretreated with voriconazole at 400 mg, po every 12 hrs for 1 day and 200, po mg every 12 hrs for one additional day; type: functional; outline: as §4
Homo sapiens [21] = experiment: Inhibition of TxB2 production in human blood at 15 mg, po after 12 hrs by enzyme immunoassay pretreated with voriconazole at 400 mg, po every 12 hrs for 1 day and 200, po mg every 12 hrs for one additional day; type: functional; outline: as §4
Homo sapiens [22] = experiment: Inhibition of TxB2 production in human blood at 15 mg, po after 24 hrs by enzyme immunoassay pretreated with voriconazole at 400 mg, po every 12 hrs for 1 day and 200, po mg every 12 hrs for one additional day; type: functional; outline: as §4
Homo sapiens [23] = experiment: Inhibition of TxB2 production in human blood at 15 mg, po after 48 hrs by enzyme immunoassay pretreated with voriconazole at 400 mg, po every 12 hrs for 1 day and 200, po mg every 12 hrs for one additional day; type: functional; outline: as §4

Fu (Plasma [1]): 0.18%
SMILES: CCC(C)n1ncn(-c2ccc(N3CCN(c4ccc(OCC5COC(Cn6cncn6)(c6ccc(Cl)cc6Cl)O5)cc4)CC3)cc2)c1=O (stereo not drawn) [ITRACONAZOLE]

Fu (Plasma [3]): 0.18%
inhibition (Homo sapiens [4]): inactive
AUC(0-t) at 72 h [5]: 32400 ng·h/mL
Cmax [6]: 1250 ng/mL
Tmax [7]: 4 h
fraction unbound at 5 h [8]: 0.0017
fraction unbound at 5 h [9]: 0.0017
fraction unbound at 5 h [10]: 0.0018
SMILES: Cc1cnc(NC(=O)C2=C(O)c3ccccc3S(=O)(=O)N2C)s1 [MELOXICAM]
inhibition (INH) (Homo sapiens [2]): 29%
inhibition (INH) (Homo sapiens [11]): 30%
inhibition (INH) (Homo sapiens [12]): 37%
inhibition (INH) (Homo sapiens [13]): 56%
inhibition (INH) (Homo sapiens [14]): 28%
inhibition (INH) (Homo sapiens [15]): 25%

SMILES: C[C@@H](c1ncncc1F)[C@](O)(Cn1cncn1)c1ccc(F)cc1F [VORICONAZOLE]
Activity (Homo sapiens [16]): Toxic
Activity (Homo sapiens [17]): Toxic
Fu (Plasma [18]): 0.17%
inhibition (INH) (Homo sapiens [19]): 37%
inhibition (INH) (Homo sapiens [20]): 46%
inhibition (INH) (Homo sapiens [21]): 49%
inhibition (INH) (Homo sapiens [22]): 31%
inhibition (INH) (Homo sapiens [23]): 14%
